In ChEMBL document CHEMBL1125827, “Synthesis and smooth muscle relaxant activity of a new series of potassium channel activators: 3-amido-1,1-dimethylindan-2-ols” (J Med Chem, 1991):
pIC50: −log10 of the molar value.

Key:
Cavia porcellus [1] = species: Cavia porcellus; test: Intrinsic activity was measured for inhibition of spontaneous tone in guinea pig isolated trachealis; type: functional
How it was run: (§1)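 Spontaneously toned guinea pig trachealis, with compounds added cumulatively. Intrinsic activity is the ratio of maximum relaxation at concentrations up to 20 μM to the maximum relaxation produced by isoprenaline (10⁻³ M) at the end of the experiment, expressed as an arithmetic mean.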

Cavia porcellus [2] = species: Cavia porcellus; test: Inhibition of spontaneous tone in guinea pig isolated trachealis; type: functional, Trachea
Cavia porcellus [3] = species: Cavia porcellus; test: Compound was measured for inhibition of spontaneous tone in guinea pig isolated trachealis; e=Insufficient material for evaluation; type: functional
How it was run: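 Spontaneously developed tension held at […]. Compounds added cumulatively. Inhibition expressed as a percentage of the relaxation produced by isoprenaline (10⁻³ M) given at the end. IC50 is the concentration giving 50% of the isoprenaline response, read from the dose-response curve; generally a geometric mean of four or more determinations.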

Cavia porcellus [4] = species: Cavia porcellus; test: Intrinsic activity was measured for inhibition of spontaneous tone in guinea pig isolated trachealis; e=Insufficient material for evaluation; type: functional; how it was run: as §1

Row | SMILES | pIC50 (Cavia porcellus [2]; Cavia porcellus, Trachea) | pIC50 (Cavia porcellus [2]) | IC50 (Cavia porcellus [3]) | Intrinsic activity (Cavia porcellus [1]) | Intrinsic activity (Cavia porcellus [4])
1 | CC1(C)C=C(Cn2ccccc2=O)c2cc(C#N)ccc21 | < 4.70 |  |  | 0.32 | 
2 | CC1(C)c2ccc(N)cc2[C@@H](n2ccccc2=O)[C@@H]1O | < 4.70 |  |  | 0.1 | 
3 | CC1(C)c2cc(C(F)(F)F)ccc2[C@@H](n2ccccc2=O)[C@@H]1O | < 4.70 |  |  | 0.14 | 
4 | CC1(C)c2ccc([N+](=O)[O-])cc2[C@@H](n2ccccc2=O)[C@@H]1O | 6.82 |  |  | 0.89 | 
5 | C[C@@H]1CCC(=O)N1C1=CC(C)(C)c2ccc([N+](=O)[O-])cc21 | 5.62 |  |  | 0.84 | 
6 | CC1(C)C=C(N2CCCCC2=O)c2cc([N+](=O)[O-])ccc21 |  |  |  | 0.94 | 
7 | CC1(C)C=C(n2ccccc2=O)c2cc([N+](=O)[O-])ccc21 | 6.08 |  |  | 0.95 | 
8 | CCc1ccc2c(c1)[C@@H](n1ccccc1=O)[C@H](O)C2(C)C | 5.66 |  |  | 0.93 | 
9 | CC1(C)c2ccc(I)cc2[C@@H](N2CCCCC2=O)[C@@H]1O |  |  |  | 0.96 | 
10 | CC1CCC(=O)N1[C@@H]1c2cc([N+](=O)[O-])ccc2C(C)(C)[C@H]1O (stereo in doubt; 36a) |  |  |  | 0.89 | 
11 | CC1(C)Oc2ccc(C#N)cc2C(N2CCCC2=O)C1O (centres undefined) [CROMAKALIM] |  |  |  | 0.89 | 
12 | C[C@H]1CCC(=O)N1C1=CC(C)(C)c2ccc([N+](=O)[O-])cc21 |  |  | Insufficient material |  | Insufficient material

Second part, led by results:

Row | pIC50 (Cavia porcellus [2]; Cavia porcellus, Trachea) | pIC50 (Cavia porcellus [2]) | IC50 (Cavia porcellus [3]) | SMILES | Intrinsic activity (Cavia porcellus [1]) | Intrinsic activity (Cavia porcellus [4])
13 | 5.56 |  |  | CCc1ccc2c(c1)[C@@H](N1CCCCC1=O)[C@H](O)C2(C)C | 0.84 | 
14 | < 4.70 |  |  | CC1(C)c2cc(C#N)ccc2[C@@H](N2CCCCC2=O)[C@@H]1O | 0.17 | 
15 | < 4.70 |  |  | CC1(C)c2cc(C(F)(F)F)ccc2[C@@H](N2CCCCC2=O)[C@@H]1O | 0.15 | 
16 | < 4.70 |  |  | CC1(C)c2ccc([N+](=O)[O-])cc2[C@@H](N2CCCC2=O)[C@H]1O (relative stereo) | 0.26 | 
17 | 4.85 |  |  | CC1(C)C=C(CN2CCCC2=O)c2cc(C#N)ccc21 | 0.6 | 
18 | 6.31 |  |  | CC1(C)Oc2ccc(C#N)cc2[C@@H](N2CCCC2=O)[C@@H]1O [LEVCROMAKALIM] | 0.88 | 
19 |  | 6.59 |  | C[C@@H]1CCC(=O)N1[C@@H]1c2cc([N+](=O)[O-])ccc2C(C)(C)[C@H]1O (stereo in doubt; 36) | 0.99 | 
20 | 5.55 |  |  | CC1(C)c2ccc([N+](=O)[O-])cc2[C@@H](N2CCCC2=O)[C@@H]1O | 0.88 | 
21 | < 4.70 |  |  | CCc1ccc2c(c1)C(C)(C)[C@@H](O)[C@@H]2N1CCCCC1=O | 0.4 | 
22 | 6.57 |  |  | CC1(C)c2ccc(C#N)cc2[C@@H](N2CCCCC2=O)[C@@H]1O | 0.94 | 
23 | 5.07 |  |  | CC1(C)C=C(N2CCCCC2=O)c2ccc(C(F)(F)F)cc21 | 0.89 | 
24 | 6.46 |  |  | CC1(C)c2ccc([N+](=O)[O-])cc2[C@@H](N2CCCCC2=O)[C@H]1O | 0.89 | 
25 |  | 5.41 |  | CC1CCC(=O)N1[C@@H]1c2cc([N+](=O)[O-])ccc2C(C)(C)[C@H]1O (stereo in doubt; 36b) | 0.9 | 
26 | < 4.70 |  |  | O=C1CCCN1[C@@H]1c2cc([N+](=O)[O-])ccc2C[C@H]1O | 0.4 | 
27 |  | < 4.70 |  | C[C@@H]1CCC(=O)N1[C@@H]1c2cc([N+](=O)[O-])ccc2C(C)(C)[C@H]1O (stereo in doubt; 37) | 0.3 | 
28 | 5.71 |  |  | CC1(C)c2ccc(C#N)cc2[C@@H](n2ccccc2=O)[C@@H]1O | 0.81 | 
29 | 5.28 |  |  | CC1(C)C=C(n2ccccc2=O)c2cc(C#N)ccc21 | 0.77 | 
